Screens from PubChem.
HSF-1 act – increases HSF-1 driven luciferase reporter signal | 300,000 compounds, 1.7% hits | AID 504408 | NIH3T3-HGL HSF-1 luciferase reporter, MG132, 8 h; 100% = twice DMSO control signal | activation, % at 9 µM;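 active = mean replicate activation of at least 50% with a set share of replicates each reaching 50%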;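 also: 0% = median of the neutral control wells and 100% = twice that signal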
CHT block – inhibitors of human choline transporter CHT. B-score at 10 µM. AID 488975. 310,000 compounds, 0.86% hits. CHT-expressing cells, membrane potential dye, choline response; hits give low values. Q9GZV3;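 active = B-score over 3 SD under the library average, and starting fluorescence ratio not unusually high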;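 also: choline stimulus applied at its EC90 after an EC20 pre-addition; B-score computed on integrated fluorescence ratio after choline addition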
CHT allo act – allosteric activators of human choline transporter CHT | CHT-expressing cells, membrane potential dye, choline EC20; hits give high values; LV-AA mutant CHT in HEK293 cells | B-score at 10 µM | Q9GZV3 | 310,000 compounds, 0.49% hits;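 active = initial fluorescence not abnormally high and integrated response B-score, plate-corrected, over 3 SD above library mean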
HSF1 inhib – HSF1 inhibition. NIH3T3-HGL HSE-luciferase, MG132-induced, luminescence 8 h; hits give low values. AID 2098. activity change, negative = inhibition, % at 7.5 µM (by protocol). 300,000 compounds, 0.77% hits;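 active = more than half of replicate wells show activity change below -50%, luminescence cut by over half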;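 also: luciferase reports HSF-1 transcriptional activity via heat shock element; 0% = median of DMSO wells and -100% = zero luminescence signal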
Hep lipid drop – modulators of hepatic lipid droplet formation; AML12 mouse hepatocytes, oleate lipid droplets, BODIPY imaging; 240,000 compounds, 0.4% hits; AID 1656; inhibition, % at 6.5 µM;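 active = lipid droplet intensity inhibited by at least 50%, with more than 500 cells counted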
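Assay system: AML12 mouse liver cells | Compound dosing: One dose, 6.5 µM compound | Read-out basis: Droplet intensity reduction, % inhibition | Measured by: Fluorescence imaging, 20x objective, two fields per well | Schedule: Overnight treatment with compound plus oleate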
PHOSPHO1 inh – PHOSPHO1 (human) inhibition; Q8TCT1; recombinant PHOSPHO1, absorbance phosphatase assay; inhibition, % at 13.3 µM; 290,000 compounds, 1.1% hits; AID 1565; in the data active = inhibition above about 60%
Target sequence (Q8TCT1 whole entry, looked up): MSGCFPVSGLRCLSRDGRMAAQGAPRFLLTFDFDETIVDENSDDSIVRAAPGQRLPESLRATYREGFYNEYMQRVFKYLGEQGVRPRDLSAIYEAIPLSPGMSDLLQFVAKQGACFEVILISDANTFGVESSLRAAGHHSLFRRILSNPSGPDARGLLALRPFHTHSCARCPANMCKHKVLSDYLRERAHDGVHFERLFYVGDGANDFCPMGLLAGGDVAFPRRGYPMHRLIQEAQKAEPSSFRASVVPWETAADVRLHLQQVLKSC
Starred values were filed as active, the others as inactive; i = inactive; . = no result shown. Sampled rows, rich in hits. Any-hit rate of the full collection: about 4.9%.

SMILES | HSF-1 act | CHT block | CHT allo act | HSF1 inhib | Hep lipid drop | PHOSPHO1 inh
COc1ccc(Cl)cc1NC(=O)N(C)Cc1c(C)nn(C)c1C | 9 | i | i | 4 | -11 | -14
CC(C)(C)c1ccc(-n2nc(C#N)c(Cl)cc2=O)cc1 | 153* | . | . | 152 | -2 | -10
COC(=O)c1cc(NC(=O)Nc2cccc(Cl)c2)ccc1Cl | 23 | i | i | 15 | . | 33
Cc1ccc(NC2c3ncccc3C(=O)N2c2ccccc2C)cc1C (stereo not given) | -13 | i | i | -8 | . | 86*
O=C(Nc1ccc2c(c1)nc1n2CCN(C2CCCCC2)C1)NC1CCCCC1 | 6 | i | i | 6 | . | 33
CCN(Cc1ccccc1)C(=O)C1CCN(C/C(C)=C/c2ccccc2)CC1 | 88* | i | i | 38 | -19 | 11
Cc1ccc(CNC(=O)CSc2nc3ccsc3c(=O)n2Cc2ccccn2)cc1 | 17 | i | i | -1 | -9 | 5
COc1ccccc1C(=O)NC(=O)COC(=O)c1cnc(C)cn1 | 4 | i | i | -3 | . | .
O=C(/C=C/c1c(F)cccc1Cl)Nc1nc2ccccc2[nH]1 | 63* | i | i | 18 | 16 | -2
Cc1nonc1CN(C)C(=O)c1cc(COc2ccc(F)cc2Cl)on1 | 21 | i | i | 9 | -2 | 23
CCC(C)(C)NC(=O)C(c1ccc(OC)cc1)N(C(=O)CCC(=O)Nc1cc(C)on1)C1CC1 (stereo not given) | 14 | i | i | 6 | 8 | -12
COCCSc1nc2sc3c(c2c(=O)n1-c1ccccc1)CCN(C)C3 | 21 | i | 7.5* | -3 | -19 | 40
CCN1CCc2nc3ccccc3c(C(=O)Nc3ccc(F)cc3)c2C1 | 1 | i | i | 5 | -10 | -19
CN(Cc1ccccc1F)C(=O)c1ccc(NS(=O)(=O)c2ccc3[nH]c(=O)[nH]c3c2)cc1 | -12 | i | i | -5 | . | .
O=C(COc1cc2oc(=O)c3c(c2cc1Cl)CCCC3)N1C[C@H]2C[C@@H](C1)c1cccc(=O)n1C2 | 19 | i | i | 7 | . | 8
COc1ccc(COc2cc(-c3cccc(OC)c3)nc3ccc(NC(=O)c4ccccc4)cc23)cc1 | 0 | i | i | 2 | -4 | -4
Cc1ccc(C(=O)C[n+]2ccccc2)cc1 | 6 | i | i | -2 | 6 | -3
COc1ccc(C(=O)c2c3ccccc3[n+]([O-])n2CCCN)cc1 | 18 | i | i | 4 | . | .
COCCOC(=O)c1c(C)n(C)c2ccc(OC(=O)c3c(OC)cccc3OC)cc12 | -8 | i | i | -12 | 37 | -103
Cc1cc2cc(CCNC(=O)c3cccs3)c(=O)[nH]c2cc1C | 58* | i | i | 44 | 14 | -1
COc1ccc(NC(=O)C=C(C)C)cc1Cl | . | i | i | . | 2 | 2
CCOC(=O)c1[nH]c2cc3c(cc2c1NC(=O)CN1CCc2ccccc2C1)OCO3 | 10 | i | i | -3 | . | -14
COc1ccc(-c2nsc3c(N4CCN(S(=O)(=O)c5ccccc5F)CC4)ncnc23)cc1 | 16 | i | i | -1 | . | 34
Cn1c(/C=C/c2ccccc2)nc2ccccc2c1=O | -84 | i | i | -80* | 8 | 15
Cc1ccc(O)c(NC(=O)CSc2ccc(Cl)cc2)c1 | 162* | i | i | 112 | 22 | 37
SMILES | HSF-1 act | CHT block | CHT allo act | HSF1 inhib | Hep lipid drop | PHOSPHO1 inh
Cc1noc(C)c1CSc1ncnc2sc3c(c12)CCC3 | -78 | . | . | -73* | . | -11
Cn1ncc([N+](=O)[O-])c1C(=O)Nc1nc2ccccc2n1CCN1CCCCC1 | -6 | i | i | -3 | . | 23
Cc1cc(C)nc(NC(=O)Cc2cccs2)n1 | 3 | i | i | -6 | 8 | -47
CN(C)CCNC(=O)c1ccc(COCC(F)(F)F)cc1 | 23 | i | i | 9 | -4 | 3
Cc1ccc(SC[C@H](Cc2ccccc2)N2CCN(CC(C)C)CCC2=O)cc1 | -17 | . | . | -6 | 3 | 16
CCCc1nnc(NC(=O)CN2C(=O)c3ccccc3C2=O)s1 | 27 | i | i | -4 | -8 | 86*
OCC1OC(n2cnc3c(NCCc4ccccc4)ncnc32)C(O)C1O (stereo not given) | 10 | i | i | 3 | . | .
Cc1cccc(C)c1N1CCN(S(=O)(=O)c2ccc(F)cc2)CC1 | 55* | i | i | 14 | -2 | 20
O=C1CCCN1CCCN=c1c([N+](=O)[O-])nn(-c2ccc(Cl)cc2)n1O | 62* | . | . | 33 | -37 | -4
CCOC(=O)Nc1cccc(NC(=O)c2cc(OC)cc(OC)c2)c1 | 7 | i | i | 0 | -9 | -1
CC(Cc1cccs1)NC(=O)Nc1ccc(Cl)cc1 (stereo not given) | 62* | i | i | 30 | -7 | -4
COc1ccc(C(=O)NN2CCOCC2)cc1[N+](=O)[O-] | 11 | i | i | -3 | -2 | 29
O=C(Cn1cc(C(F)(F)F)cc(Cl)c1=O)Nc1cc(Cl)cc(Cl)c1 | -9 | i | i | -1 | -10 | 25
CC(=O)Nc1ccc(NC(=O)CSc2nnc(NC(=O)c3cccc(F)c3)s2)cc1 | 6 | i | i | 20 | 6 | 33
COc1ccc(N=Cc2nc(-c3ccco3)oc2O)cc1 | 38 | i | i | 26 | 2 | -2
O=C(OCc1c(Cl)cccc1Cl)c1cccnc1Cl | -3 | i | i | 0 | -1 | 9
COc1ccc(C2=NS(=O)(=O)N(C)C(C(=O)NCc3ccc4c(c3)OCO4)=C2)cc1 | -1 | i | i | -4 | -41 | 23
CCOC(=O)Cc1csc(-n2sc3ccccc3c2=O)n1 | -5 | i | i | -10 | 19 | 96*
CS(=O)(=O)c1ccc(-c2cn3cc(C(=O)O)ccc3n2)cc1 | -13 | i | i | -15 | 5 | 61*
Brc1ccc(-c2nn3c(-c4ccco4)nnc3s2)o1 | 5 | i | i | 9 | . | 99*
Cc1ccc(-c2nnn(CC(=O)N3CCCc4ccccc43)n2)cc1 | 57* | i | i | 11 | . | 18
COc1ccc2[nH]c(=S)[nH]c2c1 | . | i | i | . | . | 92*
